Results on 10 compounds are retold here after ChEMBL document CHEMBL1157585, “Synthesis and characterization of novel 1,2,4-triazine derivatives with antiproliferative activity” (Bioorg Med Chem, 2010).

A short description of data set [1]: Antiproliferative activity against HUVEC after 72 hrs by resazurin dye reduction assay. Format: cell-based. Conditions: human, HUVEC cells. (The colour change of resazurin is a common sign of viable cells or microbes.)
A short description of data set [2]: Octanol-water partition coefficient, log P by RP-HPLC method. Format: physicochemical.
The next data set concerns HeLa. Nature of the data set: Cytotoxicity against human HeLa cells after 72 hrs by methylene blue staining. Format: functional. An outline of the steps:
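HeLa cells were cultured at 37 °C in RPMI 1640 with ultraglutamine, gentamicin and 10% heat-inactivated FBS, then pre-incubated 48 h without compound. Compound dilutions went onto the subconfluent monolayers, followed by 72 h at 37 °C, humidified, 5% CO2. Cells were fixed with glutaraldehyde, stained 15 min with 0.05% methylene blue and eluted with 0.33 N HCl, with OD read at 660 nm. CC50 was taken at 50% of untreated control, with 4 parallels per concentration.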

In the next data set the test system is K562. The data set is described as follows: Antiproliferative activity against human K562 cells after 72 hrs by resazurin dye reduction assay. The conditions noted are these: K562, 72 h. Format: functional. An outline of the steps:
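K-562 cells grown at 37 °C in RPMI 1640 with ultraglutamine, gentamicin and 10% heat-inactivated FBS. About 10,000 cells seeded per well in 0.1 mL medium. Compounds were dissolved in DMSO, diluted in DMEM and incubated with cells for 72 h at 37 °C, humidified, 5% CO2. Viable cells were read by CellTiter-Blue resazurin fluorescence. GI50 was taken where the dose-response curve crosses 50% of untreated control, with 4 parallels per concentration.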

The next data set concerns the target Albumin (Homo sapiens, UniProt P02768). Nature of the data set: Binding affinity to HSA after 30 mins assessed as quenching of intrinsic HSA fluorescence emission by spectrofluorimetric assay. Format: ADME. Put shortly:
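Intrinsic tryptophan fluorescence of HSA at 2 µM final in PBS pH 7.4. Compound stocks were made in DMSO and titrated at increasing concentrations, with 30 min incubation at ambient temperature. Kd came from a quadratic binding equation fitted by nonlinear least squares (Marquardt).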

pKd: −log10 of the molar value. In brackets after ≈: the same amount, converted by molar mass.

Albumin, sequence (P02768 whole entry): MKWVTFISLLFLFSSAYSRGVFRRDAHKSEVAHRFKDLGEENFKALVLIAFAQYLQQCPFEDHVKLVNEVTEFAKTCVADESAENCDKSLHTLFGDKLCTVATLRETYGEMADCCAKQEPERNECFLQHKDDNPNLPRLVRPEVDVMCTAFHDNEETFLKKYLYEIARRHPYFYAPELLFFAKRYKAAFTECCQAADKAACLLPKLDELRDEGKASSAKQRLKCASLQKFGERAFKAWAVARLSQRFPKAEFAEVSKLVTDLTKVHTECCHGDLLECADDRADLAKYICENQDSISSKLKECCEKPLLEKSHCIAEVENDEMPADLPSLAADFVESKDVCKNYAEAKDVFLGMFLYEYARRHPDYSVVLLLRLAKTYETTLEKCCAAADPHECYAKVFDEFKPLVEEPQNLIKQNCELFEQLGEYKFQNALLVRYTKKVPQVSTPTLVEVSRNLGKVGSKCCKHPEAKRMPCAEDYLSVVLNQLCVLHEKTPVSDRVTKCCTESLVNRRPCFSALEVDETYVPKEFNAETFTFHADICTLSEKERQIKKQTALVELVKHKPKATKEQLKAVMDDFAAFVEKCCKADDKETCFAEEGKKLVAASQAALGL

As to `O=C1C(N2CCCCC2)=NN(c2ccc(Cl)cc2)CN1c1ccccc1Cl`, in data set [1], the 50% growth inhibitory concentration (GI50) (commonly the concentration giving 50% growth inhibition) at 72 h was above 50 µg/mL. Besides, the lipophilicity (logP) (in general, a log measure of how a compound divides between an organic and an aqueous phase) in data set [2] came to 5. Besides, in the data set on HeLa, the CC50 (usually the concentration giving 50% cytotoxicity) was above 50 µg/mL. In the data set with K562, the concentration for 50% growth inhibition (GI50) is above 50 µg/mL.

In turn, `CN(C)C1=NN(c2ccccc2)CN(c2ccccc2Cl)C1=O` showed a GI50 at 72 h in data set [1] of 34.5 µg/mL (≈ 105 µM). The compound also displayed a log partition coefficient (logP) in data set [2] of 3.6. Also, the CC50 with HeLa was found to be 39.5 µg/mL (≈ 120 µM). Also, the GI50 in the data set on K562 was 5.8 µg/mL (≈ 17.6 µM). Besides, at Albumin, the negative logarithm of the Kd (pKd) (in general, the negative decadic logarithm of the Kd, by convention in mol/L) was 5.10.

For the compound `CN(C)C1=NN(c2ccc(Cl)cc2)CN(c2ccccc2Cl)C1=O`, it took 16.1 µg/mL (≈ 44.3 µM) to inhibit growth in data set [1] by half (GI50 at 72 h). The compound also displayed a logP in data set [2] of 4.2. Half-maximal cytotoxicity with HeLa (CC50) was put at 39.4 µg/mL (≈ 108 µM). The compound further showed a GI50 in the data set with K562 of 11 µg/mL (≈ 30.3 µM). Also, the negative logarithm of the Kd (pKd) on Albumin is 4.99.

Regarding `O=C1C(N2CCCC2)=NN(c2ccccc2)CN1c1ccccc1Cl`, the GI50 at 72 h in data set [1] turned out to be 40.9 µg/mL (≈ 115 µM). This compound also yielded a log partition coefficient (logP) in data set [2] of 4. Besides, the CC50 with HeLa amounted to 44.3 µg/mL (≈ 125 µM). Further, in the data set on K562, the concentration for 50% growth inhibition (GI50) amounted to 5.2 µg/mL (≈ 14.7 µM). For the same compound, the negative logarithm of the Kd (pKd) on Albumin was 5.61.

As for `O=C1C(N2CCCCC2)=NN(c2ccccc2)CN1c1ccccc1Cl`, the 50% growth inhibitory concentration (GI50) at 72 h in data set [1] was 24.7 µg/mL (≈ 67 µM). The compound also registered a log partition coefficient (logP) in data set [2] of 4.6. This compound yielded a half-maximal cytotoxic concentration (CC50) with HeLa of 26 µg/mL (≈ 70.5 µM). In addition, the GI50 with K562 was 42 µg/mL (≈ 114 µM).

In turn, `O=C1C(N2CCOCC2)=NN(c2ccc(Cl)cc2)CN1c1ccccc1Cl` yielded a concentration for 50% growth inhibition (GI50) at 72 h in data set [1] of 45.6 µg/mL (≈ 113 µM). The log partition coefficient (logP) in data set [2] was 4. In addition, the CC50 in the data set with HeLa was above 50 µg/mL. Further, in the data set on K562, the GI50 was above 50 µg/mL.

For the compound `O=C1C(N2CCOCC2)=NN(c2ccccc2)CN1c1ccccc1Cl`, in data set [1], the GI50 at 72 h is above 50 µg/mL. Further, the lipophilicity (logP) in data set [2] worked out at 3.5. In the data set on HeLa, this compound registered a cytotoxic concentration (CC50) above 50 µg/mL. This compound returned a 50% growth inhibitory concentration (GI50) in the data set with K562 above 50 µg/mL.

For `O=C1C(N2CCCC2)=NN(c2ccc(Cl)cc2)CN1c1ccccc1Cl`, in data set [1], the GI50 at 72 h came out at 18.9 µg/mL (≈ 48.6 µM). Moreover, in data set [2], the lipophilicity (logP) came to 4.6. Moreover, in the data set on HeLa, the 50% cytotoxic concentration (CC50) is above 50 µg/mL. Further, the GI50 with K562 was 8.6 µg/mL (≈ 22.1 µM). The negative logarithm of the Kd (pKd) on Albumin is 5.56.

As for `COc1cccc2c1C(=O)c1c(O)c3c(c(O)c1C2=O)C[C@@](O)(C(=O)CO)C[C@@H]3O[C@H]1C[C@H](N)[C@H](O)[C@H](C)O1` [DOXORUBICIN], the GI50 at 72 h in data set [1] came out at 0.1 µg/mL (≈ 0.184 µM). In data set [2], the lipophilicity (logP) worked out at 0.71. This compound also showed a CC50 with HeLa of 2 µg/mL (≈ 3.68 µM). Besides, growth with K562 was halved (GI50) at 1 µg/mL (≈ 1.84 µM).

For `Cc1ccc(NC(=O)c2ccc(CN3CCN(C)CC3)cc2)cc1Nc1nccc(-c2cccnc2)n1` [IMATINIB], halving of growth in data set [1] (GI50 at 72 h) required 10.9 µg/mL (≈ 22.1 µM). For the same compound, the concentration for 50% growth inhibition (GI50) in the data set with K562 was 0.1 µg/mL (≈ 0.203 µM).
